# Only some compounds are listed: those with a hit (about 2.6% of all), similar ones and a draw of the others.
# RanGTP-Imp inh: disruptors of Ran-importin-beta complex formation – biochemical, FRET, CFP-Ran, YFP-importin-beta, homogeneous, primary screen; cell-free CFP-Ran/YFP-importin-beta FRET ratio; inhibition, % (test concentration not listed); 300,000 tested, 1.1% active; AID 2216;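 active = more than half of the replicate wells show a fall in the fluorescence ratio signal beyond about 16%, limit read from the data, passing the limit was not always enough; inconclusive = exactly half of the replicate wells pass the set limit; inactive = fewer than half of replicates pass the limit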;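 note: 0% = DMSO wells and 100% = Ran loaded with GDP instead of GTP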
# Runt-CBFb FRET: inhibitors of human RUNX1 Runt domain binding to CBFb; Q01196+Q13951; Cerulean-Runt/Venus-CBFb FRET ratio 530/480, 1 h; inhibition, % at 20 µM; 220,000 tested, 0.46% active;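 active = inhibition over about 50% at 20 µM in the single-dose screen, limit read from the data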;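 note: 0% = DMSO wells and 100% = excess unlabeled CBFb competitor control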
# Target sequence (Q01196 whole entry, looked up, the tested form may be a part): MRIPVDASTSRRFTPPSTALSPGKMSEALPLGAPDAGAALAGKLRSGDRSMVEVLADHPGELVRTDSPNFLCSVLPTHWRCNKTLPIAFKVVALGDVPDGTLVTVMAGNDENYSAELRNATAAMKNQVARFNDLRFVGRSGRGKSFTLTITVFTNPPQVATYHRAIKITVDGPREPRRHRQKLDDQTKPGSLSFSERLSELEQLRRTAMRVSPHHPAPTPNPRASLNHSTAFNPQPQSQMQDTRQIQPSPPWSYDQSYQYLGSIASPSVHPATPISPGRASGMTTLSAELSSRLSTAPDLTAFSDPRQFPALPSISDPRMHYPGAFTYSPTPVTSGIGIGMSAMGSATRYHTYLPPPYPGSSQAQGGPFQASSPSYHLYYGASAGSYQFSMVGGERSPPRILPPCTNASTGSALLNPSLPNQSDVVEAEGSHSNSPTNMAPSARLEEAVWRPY
# Target sequence (Q13951 whole entry, looked up, the tested form may be a part): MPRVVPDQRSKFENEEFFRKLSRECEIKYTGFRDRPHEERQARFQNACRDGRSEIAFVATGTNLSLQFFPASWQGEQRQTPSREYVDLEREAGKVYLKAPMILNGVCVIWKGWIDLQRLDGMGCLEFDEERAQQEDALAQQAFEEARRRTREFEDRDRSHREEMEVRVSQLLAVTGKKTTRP
#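 Reagent – Venus-CBFb binding partner, 100 nM · Assay system – Cerulean-tagged RUNX1 Runt domain (FRET donor) fusion protein · Input – 100 nM per protein · Incubation – two 1 h room-temperature incubations shielded from light · Measured by – FRET fluorescence · Medium – Tris buffer pH 7.5 with salts and BSA · Benchmarks – unlabeled CBFb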
# VIM-2 inh: blocks Pseudomonas aeruginosa VIM-2 metallo-beta-lactamase. AID 1527. inhibition, % at 5.6 µM. 290,000 tested, 0.89% active. purified VIM-2, nitrocefin hydrolysis, epi-absorbance fluorescence;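 active = inhibition above the mean of all tested compounds plus 3 SD, cutoff set per screening run, cut at about 7.5% in these data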;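 note: red hydrolysis product quenches plate fluorescence so inhibitors raise well fluorescence; 0% = enzyme with DMSO and 100% = DMSO without enzyme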
# IMP-1 inh-1: inhibitors of Pseudomonas aeruginosa IMP-1 metallo-beta-lactamase | purified IMP-1, nitrocefin hydrolysis, epi-absorbance fluorescence | inhibition, % at 5.6 µM | 290,000 tested, 0.45% active | AID 1556;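 active = inhibition above the mean plus 3 SD of all compounds in the same screening run, cut at about 4.5% in these data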;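 note: 0% = IMP-1 with DMSO and 100% = DMSO wells lacking enzyme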
#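 System: purified IMP-1; amount: IMP-1 0.2 nM before substrate addition; compound: single dose, 5.6 µM; times: 25 °C, 15 min preincubation, 25 min reaction; signal: Epi-absorbance via hydrolysed-nitrocefin quenching of white-plate fluorescence, 480/530 nm, EDTA stop; benchmarks: DMSO with and without IMP-1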
# Runt-SMMHC FRET: blocks binding of human RUNX1 Runt domain to CBFb-SMMHC; Cerulean-Runt/Venus-CBFb-SMMHC FRET ratio 530/480, 1 h; inhibition, % at 20 µM; 220,000 tested, 0.74% active;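 active = mean inhibition across duplicate retests at 20 µM reaching about 50%, limit read from the data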;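 note: 0% = DMSO wells and 100% = wells with excess untagged CBFb-SMMHC; inhibitors lower the FRET ratio by blocking Runt binding to CBFb-SMMHC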
# IMP-1 inh-2: selectivity counter-screen for VIM-2 inhibitors: IMP-1 metallo-beta-lactamase inhibitors; shares compounds with VIM-2 inh; purified IMP-1, nitrocefin hydrolysis, epi-absorbance fluorescence; inhibition, % at 5.6 µM; 1,300 tested, under 10 active; AID 1856; call rule not given here;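 note: 0% = enzyme with vehicle and 100% = vehicle without enzyme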
# VIM-2 FRET ctr: VIM-2 FRET inhibition, artifact counter-screen; shares compounds with VIM-2 inh; purified VIM-2, CCF2 FRET substrate hydrolysis; inhibition, % at 5.6 µM; 1,300 tested, 23% active; AID 1857;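 active = inhibition above the mean of all tested compounds plus 3 SD, cut at about 19% in these data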;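 note: 0% = VIM-2 plus DMSO and 100% = no enzyme wells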
# TEM-1 counter-1: selectivity counter-screen for VIM-2 inhibitors: E. coli TEM-1 inhibitors; 1,300 tested, 3% active; Purified TEM-1, nitrocefin hydrolysis, epi-absorbance fluorescence; AID 1866; shares compounds with VIM-2 inh; inhibition, % at 5.6 µM;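 active = inhibition above that campaign's mean inhibition plus 3 SD, cut at about 0.46% in these data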;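 note: 0% = TEM-1 with DMSO and 100% = TEM-1 with 100 µM potassium clavulanate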
# VIM-2 inh conf: confirmation of P. aeruginosa VIM-2 metallo-beta-lactamase inhibitors. 1,300 tested, 96% active. inhibition, % at 5.6 µM. AID 2187. purified VIM-2, nitrocefin hydrolysis, epi-absorbance. shares compounds with VIM-2 inh;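 active = inhibition of the VIM-2 beta-lactamase enzyme above about 11% from the earlier first-round screen, limit read from the data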;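 note: 0% = VIM-2 with DMSO and 100% = buffer wells without enzyme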
# VIM-2 confirm: VIM-2 inhibition, confirmation assay; 200 tested, 73% active; inhibition, % at 5.6 µM; purified VIM-2 enzyme, nitrocefin absorbance; shares compounds with IMP-1 inh-1; in the data active = inhibition above about 8%;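 note: 0% = enzyme with vehicle and 100% = no enzyme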
# TEM-1 counter-2: blocks E. coli TEM-1 beta-lactamase, VIM-2 IMP-1 counter-screen | shares compounds with IMP-1 inh-1 | 200 tested, 50% active | nitrocefin absorbance inhibition | inhibition, % at 5.6 µM; in the data active = inhibition above about 0.66%
# IMP-1 confirm: confirmation of P. aeruginosa IMP-1 metallo-beta-lactamase inhibitors; AID 2189; purified IMP-1 enzyme, absorbance substrate hydrolysis; 200 tested, 60% active; inhibition, % at 5.6 µM; shares compounds with IMP-1 inh-1; in the data active = inhibition above about 4.9%;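 note: 0% = enzyme with vehicle and 100% = vehicle without enzyme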
# YIC counter: counter-screen YIC FRET for RanGTP-importin-beta inhibitors. shares compounds with RanGTP-Imp inh. Purified YIC probe, intramolecular FRET ratio YFP/CFP. 1,000 tested, 40% active. IC50, µM;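 active = fitted half-maximal inhibitory concentration no more than tenfold above the top dose tested; inconclusive = flat fit with 30 to 70% activity, or poor fit; inactive = half-maximal concentration beyond tenfold above the top dose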
# * hit, by the source's call; i = inactive; ? = inconclusive; / = no result shown.
SMILES,RanGTP-Imp inh,Runt-CBFb FRET,VIM-2 inh,IMP-1 inh-1,Runt-SMMHC FRET,VIM-2 confirm,TEM-1 counter-2,IMP-1 confirm,others
Cc1nc(-c2ccccn2)nc(SCC(=O)c2ccc(F)cc2)c1Cl,2,-2,50*,-6,-2,/,/,/,IMP-1 inh-2=-5;VIM-2 FRET ctr=-24;TEM-1 counter-1=-6;VIM-2 inh conf=67*
CCc1cc(C(=O)OC)c(NC(=O)c2ccoc2C)s1,-4,/,0,-4,/,/,/,/,
CCCc1cc(=O)oc2cc(C)cc(OC(C)C(=O)NCCCn3ccnc3)c12 (stereo not given),1,/,18*,-3,/,/,/,/,IMP-1 inh-2=-2;VIM-2 FRET ctr=-10;TEM-1 counter-1=-2;VIM-2 inh conf=28*
Cc1cc(NCCCN(C)C)n2nc(-c3cccs3)cc2n1,2,-2,6,-4,2,/,/,/,
CC1(C)CCC(=O)C=C1Nc1ccc(F)c(Cl)c1,26*,/,-2,-2,/,/,/,/,YIC counter=>50
O=C(O)c1c(C(=O)O)c(-c2ccc(Cl)c(Cl)c2)n2c1CSC2,-4,/,57*,4.9*,/,55*,-1,3,
Cc1cc(C)c2c(n1)nn1c(NCCCN(C)C)cc(C)nc21,30*,22,19*,-2,64*,/,/,/,IMP-1 inh-2=-4;VIM-2 FRET ctr=-3;TEM-1 counter-1=-7;VIM-2 inh conf=31*;YIC counter=27*
COc1cc(CN2CCNC(=O)C2CC(=O)N(C)CCN2CCOCC2)cc(OC)c1 (stereo not given),-2,/,-2,-2,/,/,/,/,
CCC1CCCCN1CCCNC(=O)c1ccc2c(c1)N(Cc1ccc(F)cc1)C(=O)c1ccccc1S2=O (stereo not given),2,/,1,0,/,/,/,/,
CCOC(=O)C(CC(=O)O)=C(c1ccccc1)c1ccccc1,3,/,0,0,/,/,/,/,
O=P(O)(O)c1cc(-c2ccccc2)oc1-c1ccccc1,1,0,30*,22*,1,40*,-2,23*,
COc1cc(/C=C/C(=O)N2CCN(c3n[nH]c(=O)[nH]c3=O)CC2)cc(OC)c1OC,2,0,-4,-3,-2,/,/,/,
COc1cccc(-c2coc3c(C)c4oc(=O)c(CC(=O)O)c(C)c4cc23)c1,24*,/,16*,1,/,/,/,/,IMP-1 inh-2=2;VIM-2 FRET ctr=3;TEM-1 counter-1=-6;VIM-2 inh conf=30*;YIC counter=>50
CN(C)c1ccc(/C=C(\C#N)C(=O)c2ccccc2)cc1,-16,-45,5,6.2*,-1,13*,13*,11*,
COc1ccc(C(=O)/C=C/Nc2cccc(C)n2)cc1OC,20*,7,0,1,36,/,/,/,YIC counter=26*
O=C(c1ccccc1)c1c2c(cc3sc4ccccc4[n+]13)-c1cccc3cccc-2c13,/,-56,16*,10*,-104,11*,-3,-1,
N#Cc1c(N)c(C(=O)c2ccccc2)n2ccccc12,8,/,/,/,/,/,/,/,
N#Cc1c(-c2ccncc2)c2c([nH]c1=S)CCCC2,3,10,-2,-5,9,/,/,/,
COc1ccc(OC)c(N(CC(=O)O)S(=O)(=O)c2ccc(OC)c(OC)c2)c1,21*,0,-1,-1,1,/,/,/,YIC counter=>50
CC(=O)c1c(NCCc2ccccc2)nc(=S)n(-c2ccccc2)c1C,4,3,-5,-3,2,/,/,/,
Cc1ccccc1CCNC(=O)Cn1ccc2cc(S(=O)(=O)N3CCCC3)ccc21,-1,/,-2,-6,/,/,/,/,
COc1ccccc1Nc1c2ccccc2nc2ccccc12,27*,/,24*,0,/,/,/,/,IMP-1 inh-2=-2;VIM-2 FRET ctr=-3;TEM-1 counter-1=-4;VIM-2 inh conf=36*;YIC counter=>50
O=C(CN1CCOCC1)NNc1c2ccccc2nc2ccccc12,19*,13,0,0,8,/,/,/,YIC counter=>50
COc1ccc(Br)cc1/C=C/C(=O)NC(=S)Nc1ccc(CN2CCOCC2)cc1,50*,/,-8,-3,/,/,/,/,YIC counter=>50
CN(C)C(=S)Oc1ccccc1-c1ccccc1OC(=S)N(C)C,1,/,-3,-2,/,/,/,/,
SMILES,RanGTP-Imp inh,Runt-CBFb FRET,VIM-2 inh,IMP-1 inh-1,Runt-SMMHC FRET,VIM-2 confirm,TEM-1 counter-2,IMP-1 confirm,others
COc1ccc(-c2noc3c2-c2nc(-c4ccc(Cl)cc4)sc2CC3)cc1,1,/,2,2,/,/,/,/,
CC(C)c1cc(N2CCN(C(=O)c3ccco3)CC2)n2c(nc3ccccc32)c1C#N,?,25,15*,-1,/,/,/,/,IMP-1 inh-2=-4;VIM-2 FRET ctr=-6;TEM-1 counter-1=-5;VIM-2 inh conf=32*;YIC counter=16*
Cc1ccc(C(C)C)c(OCC(=O)NS(=O)(=O)c2ccc(Cl)cc2)c1,-1,/,-1,-1,/,/,/,/,
COc1ccccc1/C=C1\Oc2cc(OC(=O)N3CCOCC3)ccc2C1=O,-22,-80,-1,-1,-39,/,/,/,
COc1ccc(S(=O)(=O)NCCc2cn3nc(C)c(C)nc3n2)cc1C,11,/,-1,-4,/,/,/,/,
CN(C)c1cccc(C(=O)Nc2cccc(S(=O)(=O)NC3=NCCC3)c2)c1,?,/,-1,-1,/,/,/,/,
Cc1ccc(S(=O)(=O)NCCN(CCNS(=O)(=O)c2ccc(C)cc2)S(C)(=O)=O)cc1,21*,-4,-5,-3,-3,/,/,/,YIC counter=>50
COC(=O)C1CSc2[nH]c(=O)sc2C1c1ccc(O)c(OC)c1 (stereo not given),2,15,1,-1,4,/,/,/,
CCOc1ccc(S(=O)(=O)N(C)CC(=O)N2CCN(CC)CC2)cc1,?,/,-1,-3,/,/,/,/,
Cc1ccc2cc3c(NS(=O)(=O)c4cccc5nonc45)nn(CC(C)C)c3nc2c1,-1,/,-3,-4,/,/,/,/,
COc1cccc(N2CCN(C(=O)c3cc4c(=O)n(Cc5ccccc5)ccc4nc3C)CC2)c1,16*,/,1,1,/,/,/,/,YIC counter=>50
Cc1cc(=O)oc2c3c(cc(OCC(=O)NC(Cc4ccc(Cl)cc4)C(=O)O)c12)OC(C)(C)CC3 (stereo not given),-4,/,7,-2,/,/,/,/,
Cn1c(=O)oc2cc(S(=O)(=O)NCc3ccc(F)cc3)ccc21,1,/,0,-1,/,/,/,/,

# Compound activity: PubChem, several laboratories
